Calls of active or inactive are those of the source. No cut-off for these calls is given here.
Key:
[1] = species: Homo sapiens; assay: Inhibition of PI3K in human HCT116 cells assessed as reduction in AKT phosphorylation at S473 residue at 0.02 to 0.5 uM after 16 hrs by Western blot analysis; assay type: cell-based
Procedure, shortened: (§1)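 Immunoblot of HCT116 lysates (RIPA). 40 μg protein per lane on 10−12% SDS-PAGE, transferred to nitrocellulose, blocked 0.5 h in 5% milk/TBST. Primary antibodies 1:1000 overnight at 4 °C, secondary 1:1000 for 1 h, bands visualized by enhanced ECL.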

[2] = species: Homo sapiens; assay: Selectivity ratio, ratio of IC50 for recombinant human PIK3CB to recombinant human His-tagged PIK3CD/PIK3R1 expressed in baculovirus expression system
[3] = species: Homo sapiens; assay: Selectivity ratio, ratio of IC50 for recombinant human N-terminal FLAG-tagged mTOR (1362 to end amino acids) to IC50 for recombinant human PI3Kalpha
[4] = biological target: Histone deacetylase (Homo sapiens) (UniProt Q13547+O15379+Q9UBN7+Q92769+Q9UQL6+Q8WUI4+Q9BY41+Q96DB2+P56524+Q9UKV0+Q969S8); assay: Inhibition of HDAC in human HCT116 cells assessed as increase in acetylated histone H3 levels after 16 hrs by Western blot analysis; assay type: cell-based
Procedure, shortened: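 HCT116 cells lysed in RIPA after washes in cold PBS. 40 μg protein run on 10−12% SDS-PAGE and transferred to nitrocellulose. Membrane blocked in 5% milk/TBST for 0.5 h, primary antibodies 1:1000 overnight at 4 °C, secondary 1:1000 for 1 h, ECL detection.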

[5] = biological target: Phosphatidylinositol 4,5-bisphosphate 3-kinase catalytic subunit gamma isoform (Homo sapiens, UniProt P48736); assay: Binding affinity to wild-type human partial length PIK3CG (S144 to A1102 residues) expressed in mammalian expression system assessed as residual binding level at 1 uM by Kinomescan method relative to control
Procedure, shortened: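 Kinomescan binding screen at 1 μM across 97 kinases.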

[6] = species: Homo sapiens; assay: Inhibition of PI3K in human HCT116 cells assessed as reduction in AKT phosphorylation at T308 residue at 0.5 to 5 uM after 16 hrs by Western blot analysis; assay type: cell-based; procedure, shortened: as §1
[7] = test system: HGC-27; assay: Antitumor activity against human HGC27 cells xenografted in athymic nude BALB/c mouse assessed as tumor growth inhibition at 100 mpk, po measured 2 times every week; assay type: functional; conditions: HGC-27, po, read-out: TGI

Chain of Phosphatidylinositol 4,5-bisphosphate 3-kinase catalytic subunit gamma isoform (P48736 whole entry, looked up, the tested form may be a part, canonical isoform): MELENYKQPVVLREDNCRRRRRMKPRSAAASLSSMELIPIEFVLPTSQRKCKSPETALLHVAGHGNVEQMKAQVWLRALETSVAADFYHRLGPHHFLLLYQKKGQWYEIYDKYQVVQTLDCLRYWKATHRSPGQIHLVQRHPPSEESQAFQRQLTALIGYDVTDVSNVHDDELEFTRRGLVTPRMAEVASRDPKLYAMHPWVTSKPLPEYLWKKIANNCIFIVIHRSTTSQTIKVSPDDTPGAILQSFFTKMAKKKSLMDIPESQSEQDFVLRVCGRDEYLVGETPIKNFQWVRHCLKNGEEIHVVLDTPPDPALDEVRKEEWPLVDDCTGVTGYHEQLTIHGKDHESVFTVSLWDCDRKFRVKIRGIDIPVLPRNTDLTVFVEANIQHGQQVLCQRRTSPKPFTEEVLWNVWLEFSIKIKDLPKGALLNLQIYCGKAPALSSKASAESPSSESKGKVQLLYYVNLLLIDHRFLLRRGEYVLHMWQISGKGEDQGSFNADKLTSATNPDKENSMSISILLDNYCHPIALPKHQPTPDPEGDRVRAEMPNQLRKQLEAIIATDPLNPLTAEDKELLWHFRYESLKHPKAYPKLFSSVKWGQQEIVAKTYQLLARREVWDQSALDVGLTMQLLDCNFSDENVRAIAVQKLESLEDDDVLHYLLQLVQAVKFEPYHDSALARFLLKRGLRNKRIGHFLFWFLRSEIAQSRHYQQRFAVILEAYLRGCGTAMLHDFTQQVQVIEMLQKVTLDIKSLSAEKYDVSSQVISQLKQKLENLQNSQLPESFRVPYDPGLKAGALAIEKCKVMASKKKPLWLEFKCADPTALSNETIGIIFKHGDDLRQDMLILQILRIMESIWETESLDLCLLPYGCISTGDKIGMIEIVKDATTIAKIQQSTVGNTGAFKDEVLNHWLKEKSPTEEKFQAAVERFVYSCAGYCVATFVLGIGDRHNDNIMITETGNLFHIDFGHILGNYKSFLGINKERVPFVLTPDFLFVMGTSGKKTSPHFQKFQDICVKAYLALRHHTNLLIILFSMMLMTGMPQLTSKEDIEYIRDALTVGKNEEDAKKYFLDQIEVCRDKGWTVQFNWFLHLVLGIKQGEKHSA

| SMILES | inhibition [1] | Ratio IC50 [2] | Ratio IC50 [3] | inhibition [4] | Activity [5] | inhibition [6] | inhibition in vivo at 100 mg/kg [7] |
| --- | --- | --- | --- | --- | --- | --- | --- |
| COc1ccc(-c2cc(OCCN(C)c3ncc(C(=O)NO)cn3)c3ncnc(C)c3c2)cn1 | Active | > 5 | > 27 | Dose-dependent effect |  |  |  |
| COc1ncc(-c2cc(OCCCCCCC(=O)NO)c3ncnc(C)c3c2)cc1F |  |  |  |  | 1.4% | Active | 15.2% |
